Screening data: PubChem BioAssay, several laboratories
Shown are actives, neighbours in structure and some others; about 3.4% of the full set was active somewhere.
MEKK2 mut-MEK5 = signal of MEK5 binding to mutant human MEKK2 PB1 domain; 0.35% of 290,000 active; bead flow cytometry, Alexa488-MEK5 binding to MEKK2 mutant; percent response, % at 10 µM; AID 1530; in the data active = percent response above about 24%, passing the limit was not always enough
VIM-2 inhibitor = inhibitors of Pseudomonas aeruginosa VIM-2 metallo-beta-lactamase; 0.89% of 290,000 active; inhibition, % at 5.6 µM; purified VIM-2, nitrocefin hydrolysis, epi-absorbance fluorescence;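 active = inhibition above the mean of all tested compounds plus 3 SD, cutoff set per screening run, cut at about 7.5% in these data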;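 note: red hydrolysis product quenches plate fluorescence so inhibitors raise well fluorescence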
IMP-1 inh = blocks Pseudomonas aeruginosa IMP-1 metallo-beta-lactamase. purified IMP-1, nitrocefin hydrolysis, epi-absorbance fluorescence. 0.45% of 290,000 active. inhibition, % at 5.6 µM. AID 1556;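 active = inhibition above the mean plus 3 SD of all compounds in the same screening run, cut at about 4.5% in these data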
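System – purified recombinant IMP-1 beta-lactamase · Input – IMP-1 dispensed at 0.2 nM · Timing – 15 min preincubation plus 25 min reaction at 25 °C · Signal – Epi-absorbance fluorescence, 480 nm excitation, 530 nm emission · Measure – percent IMP-1 inhibition derived from blank-referenced optical density · Controls – Enzyme-plus-DMSO low control, enzyme-free DMSO high control · Replication – singlicate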
MEKK3 PB1 HTS = MEKK3-MEK5 PB1 interaction, increase or decrease | Q99759 | 1.4% of 290,000 active | binding response (% of control), % at 10 µM | bead-based flow cytometry, Alexa488-MEK5 binding to MEKK3; actives lie on both sides; 0 = blocked by unlabeled MEK5, 100 = vehicle;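 active = binding response more than 3 SD above or below the average of its plate-row segment, actives on both sides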;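 note: Alexa488 bead fluorescence after subtracting the streptavidin-only scavenger bead signal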
Target sequence (Q99759 whole entry, looked up): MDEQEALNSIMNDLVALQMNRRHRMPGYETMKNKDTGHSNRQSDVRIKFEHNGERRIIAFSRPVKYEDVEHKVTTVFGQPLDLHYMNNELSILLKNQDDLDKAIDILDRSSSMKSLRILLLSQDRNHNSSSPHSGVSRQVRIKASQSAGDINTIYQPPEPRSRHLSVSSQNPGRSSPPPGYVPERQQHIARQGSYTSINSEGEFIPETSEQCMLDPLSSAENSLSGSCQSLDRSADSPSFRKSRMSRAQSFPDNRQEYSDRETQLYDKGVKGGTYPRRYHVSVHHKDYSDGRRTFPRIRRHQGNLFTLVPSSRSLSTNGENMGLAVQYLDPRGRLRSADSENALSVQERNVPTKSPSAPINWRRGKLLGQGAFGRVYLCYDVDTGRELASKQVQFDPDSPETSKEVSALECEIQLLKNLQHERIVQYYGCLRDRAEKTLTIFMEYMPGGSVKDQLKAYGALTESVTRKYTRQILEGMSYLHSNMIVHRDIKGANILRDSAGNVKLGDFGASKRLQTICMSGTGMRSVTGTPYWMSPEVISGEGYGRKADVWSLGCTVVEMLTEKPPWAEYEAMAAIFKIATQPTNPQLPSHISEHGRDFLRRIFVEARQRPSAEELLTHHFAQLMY
MEKK2 WT-MEK5 = raises or lowers MEK5 binding to wildtype human MEKK2 PB1 domain | 1.1% of 290,000 active | bead flow cytometry, Alexa488-MEK5 binding to MEKK2 WT; actives lie on both sides | Q9Y2U5 | binding response (% of control), % at 10 µM; in the data active = binding response below about 67% or above about 130%
MEKK2wt confirm = raises or lowers MEK5 binding to wildtype human MEKK2, retest; 2.4% of 5,900 active; bead flow cytometry, Alexa488-MEK5 binding to MEKK2 WT; actives lie on both sides; binding response (% of control), % at 10 µM; shares compounds with MEKK3 PB1 HTS; in the data active = binding response below about 16% or above about 210%; inactive = in between
MEKK2mut confirm = signal of MEK5 binding to mutant human MEKK2, retest. shares compounds with MEKK3 PB1 HTS. bead flow cytometry, Alexa488-MEK5 binding to MEKK2 mutant. percent response, % at 10 µM. 2% of 5,900 active. AID 1893; in the data active = percent response mostly above about 71%, no sharp cut-off; inactive = mostly below about 38%;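 note: higher means compound restores mutant binding toward wildtype level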
MEKK3-MEK5 inh = confirmation of inhibitors of MEK5 binding to human MEKK3 | shares compounds with MEKK3 PB1 HTS | bead flow cytometry, Alexa488-MEK5 binding to MEKK3; hits give low values | binding response (% of control), % at 10 µM | 1.8% of 5,900 active | AID 1894;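 active = binding response below 72% of control, or above a set upper limit, though filed actives all read lower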;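 note: lower values mean stronger disruption of MEK5 binding to MEKK3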
Of the large screens only hits and unclear results are named; the others gave an inactive call (follow-up assays come after a bar, where shown); [ ] = another dose, or the depositor's remark.

CSc1ccc(Cn2nnc(C(=O)Nc3ccc(C)c(C)c3)c2N)cc1	none
COc1ccc(C2c3ccc4ccccc4c3Oc3ncn(CCCN(C)C)c(=N)c32)cc1 (stereo not drawn)	MEKK2 mut-MEK5 51.0, MEKK2 WT-MEK5 202.0 | MEKK2wt confirm inactive | MEKK2mut confirm inactive | MEKK3-MEK5 inh inactive
Cc1ccc(C(C(=O)NC2CCCCC2)N(C(=O)Cc2c[nH]c3ccccc23)c2ccccc2C)o1 (stereo not drawn)	MEKK3 PB1 HTS 128.0 | MEKK2wt confirm inactive | MEKK2mut confirm inactive | MEKK3-MEK5 inh inactive
Cc1cc(C(=O)NNC(=S)NCc2ccccc2)cs1	none
COc1ccccc1C1c2ccc3ccccc3c2Oc2ncn(CCCO)c(=N)c21 (stereo not drawn)	none
CC(NC(=O)/C=C/c1ccco1)c1nc2ccccc2n1Cc1ccccc1F (stereo not drawn)	MEKK3 PB1 HTS 135 | MEKK2wt confirm inactive | MEKK2mut confirm inactive | MEKK3-MEK5 inh inactive
Cc1cc(N/N=C/c2ccc(O)cc2)c2cccc(C)c2n1	MEKK2 mut-MEK5 29, VIM-2 inhibitor 12, MEKK2 WT-MEK5 209 | MEKK2wt confirm inactive | MEKK2mut confirm inactive | MEKK3-MEK5 inh inactive
O=C(Cc1c[nH]c2ccccc12)NCc1cccs1	MEKK3 PB1 HTS 136.0 | MEKK2wt confirm inactive | MEKK2mut confirm inactive | MEKK3-MEK5 inh inactive
O=C(NCCCn1ccnc1)/C(=C/c1ccco1)NC(=O)c1ccco1	MEKK3 PB1 HTS 66[inhibitor] | MEKK2wt confirm inactive | MEKK2mut confirm inactive | MEKK3-MEK5 inh inactive
COc1ccc2cc3cc(C(=O)Nc4ccccc4N4CCN(C)CC4)oc3nc2c1	MEKK2 WT-MEK5 173.0 | MEKK2wt confirm inactive | MEKK2mut confirm inactive | MEKK3-MEK5 inh inactive
Cc1ccc(-n2[nH]c(C)c(C=Nc3ccc(S(=O)(=O)Nc4nccs4)cc3)c2=O)cc1	none
CCC(CC)C(=O)Nc1cc(C(=O)OC)ccc1C(=O)OC	MEKK3 PB1 HTS 194 | MEKK2wt confirm inactive | MEKK2mut confirm inactive | MEKK3-MEK5 inh inactive
CCn1nc(C)c(NS(=O)(=O)c2ccc(C)cc2)c1C	MEKK3 PB1 HTS 73.0[inhibitor] | MEKK2wt confirm inactive | MEKK2mut confirm inactive | MEKK3-MEK5 inh inactive
CCc1ccc(OCC(=O)N/N=C/c2cc([N+](=O)[O-])ccc2N2CCCCCC2)cc1	MEKK3 PB1 HTS 136.0 | MEKK2wt confirm inactive | MEKK2mut confirm inactive | MEKK3-MEK5 inh inactive
Cc1cc(C(=O)NNC(=S)NCC(C)C)cs1	MEKK3 PB1 HTS 75[inhibitor] | MEKK2wt confirm inactive | MEKK2mut confirm inactive | MEKK3-MEK5 inh inactive
CCOc1ccc(N/C(SCc2cccc([N+](=O)[O-])c2)=C(/C#N)C(N)=O)cc1	none
CC(=O)N1c2ccc(S(=O)(=O)NCCC(=O)Nc3ccc(F)cc3C)cc2CC1C (stereo not drawn)	none
Cc1ccc(N(C(=O)Cn2nnc3ccccc32)C(C(=O)NCc2ccccc2)c2ccccn2)cc1 (stereo not drawn)	MEKK3 PB1 HTS 128 | MEKK2wt confirm inactive | MEKK2mut confirm inactive | MEKK3-MEK5 inh inactive
CCOC(=O)c1sc(NC(=O)CN2C(=O)NC3(CCCCCCC3)C2=O)c(C(=O)OCC)c1C	MEKK3 PB1 HTS 35[inhibitor], MEKK2 WT-MEK5 25[inhibitor] | MEKK2wt confirm inactive | MEKK2mut confirm inactive | MEKK3-MEK5 inh inactive
Cc1c(C(=O)N2CCCCC2)nnn1-c1nonc1N	none
Cc1sc2nc(CC(=O)NN)[nH]c(=O)c2c1C	none
CC1(C)NC(=O)N(CCOc2ccc([N+](=O)[O-])cc2)C1=O	MEKK3 PB1 HTS 42[inhibitor] | MEKK2wt confirm inactive | MEKK2mut confirm inactive | MEKK3-MEK5 inh inactive
CCCN1CCC(N(CCc2ccccc2)Cc2ccccc2)CC1	none
Cc1ccc2c(Cl)cc(Cl)c(OCC(=O)O)c2n1	MEKK3 PB1 HTS 129 | MEKK2wt confirm inactive | MEKK2mut confirm inactive | MEKK3-MEK5 inh inactive
COc1ccc(/C=C/C(=O)c2ccc3c(c2)OCCO3)cc1[N+](=O)[O-]	MEKK3 PB1 HTS 132 | MEKK2wt confirm inactive | MEKK2mut confirm inactive | MEKK3-MEK5 inh inactive
CC(C(=O)OCC(=O)c1cccc([N+](=O)[O-])c1)N1C(=O)C2C3C=CC(C3)C2C1=O (stereo not drawn)	none
c1ccc2c(c1)Cc1cc3ccccc3nc1-2	none
CC(NC(=O)/C=C/c1ccco1)c1nc2ccccc2n1Cc1c(Cl)cccc1Cl (stereo not drawn)	none
Cc1c(Br)c([N+](=O)[O-])nn1CC(=O)NCC1CCCO1 (stereo not drawn)	none
O=C(NC1CCCCC1)C(c1cccnc1)N(C(=O)c1csnn1)C1CCCC1 (stereo not drawn)	none
Cc1cccc(NC(=O)COC(=O)Cc2cccc(C(F)(F)F)c2)c1C	MEKK3 PB1 HTS 145.0 | MEKK2wt confirm inactive | MEKK2mut confirm inactive | MEKK3-MEK5 inh inactive
CC(=O)Oc1ccc2c3c(c(=O)oc2c1C)CCCC3	none
O=C(N/N=C/c1ccccc1F)NC1CCCCC1	MEKK3 PB1 HTS 140 | MEKK2wt confirm inactive | MEKK2mut confirm inactive | MEKK3-MEK5 inh 68
N#Cc1c(NC(=O)C2C3C=CC(C3)C2C(=O)O)sc2c1CCCCC2 (stereo not drawn)	none
O=C(CS(=O)(=O)c1ccccc1)NC1CCCCC1	none
CC(NC(=O)CC1CCCCC1)c1ccccc1 (stereo not drawn)	none
CCCCCCCNC(=O)C1(CC2CC(c3cccc(Br)c3)=NO2)CCNCC1 (stereo not drawn)	MEKK2 WT-MEK5 191 | MEKK2wt confirm inactive | MEKK2mut confirm inactive | MEKK3-MEK5 inh inactive
S=C(NCCN(C1CCCCC1)C1CCCC1)Nc1cccc(Cl)c1	MEKK2 WT-MEK5 134.0 | MEKK2wt confirm inactive | MEKK2mut confirm inactive | MEKK3-MEK5 inh inactive
CSc1ccc(S(=O)(=O)N2CCC(C(=O)NCc3ccccn3)CC2)cc1	none
CCN1CCN(CCNC(=O)c2ccc(/C=C3/Sc4ccccc4N(Cc4ccccc4C)C3=O)cc2)CC1	MEKK2 mut-MEK5 54, MEKK2 WT-MEK5 203 | MEKK2wt confirm inactive | MEKK2mut confirm inactive | MEKK3-MEK5 inh inactive
CCCCOc1ccc(S(=O)(=O)Nc2cccnc2)cc1	MEKK3 PB1 HTS 1.0[inhibitor], MEKK2 WT-MEK5 -8.0[inhibitor] | MEKK2wt confirm inactive | MEKK2mut confirm inactive | MEKK3-MEK5 inh inactive
COc1ccc(C2=NO[C@@H]3[C@@H]4C[C@@H]([C@H]5C(=O)N(C)C(=O)[C@@H]45)[C@H]23)cc1	MEKK3 PB1 HTS 153 | MEKK2wt confirm inactive | MEKK2mut confirm inactive | MEKK3-MEK5 inh inactive
CC(=O)Nc1ccc(N/C=C/C(=O)c2ccc(Br)cc2)cc1	none
CCC(CC)c1nnc(NC(=O)C2CC(=O)N(c3ccc4c(c3)OCCO4)C2)s1 (stereo not drawn)	MEKK3 PB1 HTS 135 | MEKK2wt confirm inactive | MEKK2mut confirm inactive | MEKK3-MEK5 inh 61
Cc1ncc([N+](=O)[O-])n1CC(=O)Nc1ccccc1	none
Cc1cccc(C)c1NC(=O)CS(=O)CC(=O)NC1CCCc2ccccc21 (stereo not drawn)	MEKK3 PB1 HTS 132 | MEKK2wt confirm inactive | MEKK2mut confirm inactive | MEKK3-MEK5 inh inactive
